Assay results gathered from unrelated publications.
Target: Serine/threonine-protein kinase PAK 6 (PAK6, Homo sapiens, UniProt Q9NQU5)

| Compound | effect on | mode | method | concentration | endpoint | result |
| --- | --- | --- | --- | --- | --- | --- |
| COc1ncccc1-c1cnn2ccc(N3CCN(C(=O)OC(C)C)CC3)nc12 | binding | – | competition with immobilised ligand | 1 µM | remaining binding | 97% |
| O=c1[nH]c2ccccc2n1C1CCN(Cc2ccc(-c3[nH]c4cc5ncnc5cc4nc3-c3ccccc3)cc2)CC1 | cell-free assay | – | – | 0.5 µM | remaining signal | 109% |
| Cn1cc(-c2cc(F)cc(N3CCn4c(cc5c4CCCC5)C3=O)c2CO)cc(Nc2ccc(N3CCN(C4COC4)CC3)cn2)c1=O | enzyme activity | inhibitor | – | 0.1 µM | inhibition | 22% |
| COc1cc(Nc2ncc(F)c(Nc3ccc4c(n3)NC(=O)C(C)(C)O4)n2)cc(OC)c1OC | binding | – | competition with immobilised ligand | 10 µM | inhibition | 96% |
| Cn1cc(-c2cccc(N3CCc4c(sc5c4CC(C)(C)C5)C3=O)c2CO)cc(Nc2ccncn2)c1=O | enzyme activity | inhibitor | – | 1 µM | inhibition | -7% |
| Nc1ncc(-c2nc(N3CCOCC3)nc(N3CCOCC3)n2)c(C(F)F)n1 | binding | – | competition with immobilised ligand | 10 µM | remaining binding | 79% |
| Cn1cncc1[C@](O)(COc1ccc(C#N)cc1-c1ccc(OC(F)(F)F)cc1)c1ccc(C#N)cc1 | cell-free assay | – | competition with immobilised ligand | 1 µM | remaining binding | 98% |
| Cc1nn(C)cc1-c1nc2c(N3CCN(Cc4ccc(Cl)cc4)CC3)c(Cl)cnc2[nH]1 | binding | – | competition with immobilised ligand | 1 µM | remaining binding | 100% |
